In paper PMC12591375 (British journal of pharmacology, 2022):
Read-outs that look alike come from different tables or passages of the source. Marks after values point to notes of the source that are not given here.

Assays:
endogenous GRK2/3 = type: cell-based, human; settings: 30-μM compound 101, 30 min
Outline: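 HEK 293 cells PEI-transfected with mem-Citrine-SH3, Rluc8-β-arrestin 2, HA-hCB2 and empty vector, then replated on PDL. Equilibrated ~30 min in phenol red-free DMEM with 1 mg/mL fatty acid-free BSA and 10 mM HEPES, then given 30 µM test compound or vehicle for 30 min.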

CB2 [1] = molecular target: T1, CB2 (Homo sapiens, UniProt P34972, Q63R); assay: β-arrestin 1 translocation real-time BRET assay; type: cell-based; settings: HEK 293 cells
CB2 [2] = molecular target: T1, CB2; assay: β-arrestin 2 translocation real-time BRET assay, wild-type CB2; type: cell-based; settings: for Span, β-arrestin 2 translocation to CB2 / Span, β-arrestin 2 translocation, wild-type CB2: HEK 293 cells; for lowering of efficacy of β-arrestin 2 translocation by GRK coexpression: coexpression of GRK2, GRK3 and GRK5 versus mock
CB2 D351A/D354A [3] = molecular target: T2, CB2 D351A/D354A (Homo sapiens, UniProt P34972, D351A/D354A/Q63R); assay: β-arrestin 2 translocation BRET assay, CB2 D351A/D354A mutant; type: cell-based; settings: for Span, β-arrestin 2 translocation, CB2 D351A/D354A: HEK 293 cells
CB2 D356A/D359A [4] = molecular target: T3, CB2 D356A/D359A (Homo sapiens, UniProt P34972, D356A/D359A/Q63R); assay: β-arrestin 2 translocation BRET assay, CB2 D356A/D359A mutant; type: cell-based; settings: for Span, β-arrestin 2 translocation, CB2 D356A/D359A: HEK 293 cells
[5] = molecular target: T4, CB2 D351A/D354A/D356A/D359A (Homo sapiens, UniProt P34972, D351A/D354A/D356A/D359A/Q63R); assay: β-arrestin 2 translocation BRET assay, CB2 D351A/D354A/D356A/D359A mutant; type: cell-based; settings: for Span, β-arrestin 2 translocation, CB2 D351A/D354A/D356A/D359A: HEK 293 cells
Wild-type CB2 = Wild-type CB2 (Homo sapiens, UniProt P34972, Q63R); assay: G protein dissociation BRET assay, wild-type CB2; type: cell-based
CB2 D351A/D354A [6] = molecular target: T2, CB2 D351A/D354A; assay: G protein dissociation BRET assay, CB2 D351A/D354A; type: cell-based
CB2 D356A/D359A [7] = molecular target: T3, CB2 D356A/D359A; assay: G protein dissociation BRET assay, CB2 D356A/D359A; type: cell-based
[8] = molecular target: T4, CB2 D351A/D354A/D356A/D359A; assay: G protein dissociation BRET assay, CB2 D351A/D354A/D356A/D359A; type: cell-based; settings: HEK 293 cells
CB2 [9] = molecular target: T1, CB2; assay: β-arrestin 1 translocation real-time BRET assay; type: cell-based; settings: pEC50, β-arrestin 1 translocation to CB2, HEK 293 cells
CB2 [10] = molecular target: T1, CB2; assay: β-arrestin 2 translocation real-time BRET assay, wild-type CB2; type: cell-based; settings: pEC50, β-arrestin 2 translocation to CB2, HEK 293 cells, mock (no GRK), Table 2

Chain of Wild-type CB2 (P34972 whole entry Q63R): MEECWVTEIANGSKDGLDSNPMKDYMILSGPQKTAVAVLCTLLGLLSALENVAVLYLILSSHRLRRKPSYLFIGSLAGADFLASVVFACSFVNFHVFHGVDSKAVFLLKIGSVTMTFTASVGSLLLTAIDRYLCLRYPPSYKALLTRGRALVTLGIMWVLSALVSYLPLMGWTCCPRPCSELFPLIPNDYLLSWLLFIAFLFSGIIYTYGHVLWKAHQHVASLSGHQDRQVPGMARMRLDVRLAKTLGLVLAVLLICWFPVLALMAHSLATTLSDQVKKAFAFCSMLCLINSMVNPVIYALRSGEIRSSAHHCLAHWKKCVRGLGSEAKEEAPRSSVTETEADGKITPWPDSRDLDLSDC
T1 sequence (P34972 whole entry Q63R): as above
T4 sequence (P34972 whole entry Q63R/D351A/D354A/D356A/D359A): as the sequence (P34972 whole entry Q63R) above, with D351A, D354A, D356A, D359A counted along it
T3 sequence (P34972 whole entry Q63R/D356A/D359A): as the sequence (P34972 whole entry Q63R) above, with D356A, D359A counted along it
T2 sequence (P34972 whole entry Q63R/D351A/D354A): as the sequence (P34972 whole entry Q63R) above, with D351A, D354A counted along it

Cn1c(CNc2cccc(C(=O)NCc3ccccc3C(F)(F)F)c2)nnc1-c1ccncc1 [compound 101]
reduction of β-arrestin 2 translocation to CB2 (endogenous GRK2/3; stimulation with 1-μM AMB-FUBINACA): approximately 15%
reduction of β-arrestin 2 translocation to CB2 (endogenous GRK2/3; stimulation with 10-μM CP55940): approximately 15%
reduction of β-arrestin 2 translocation to CB2 (endogenous GRK2/3; stimulation with […] 2-AG): approximately 15%

CCCCCCC(C)(C)c1ccc([C@@H]2C[C@H](O)CC[C@H]2CCCO)c(O)c1 [CP55940]
Span, β-arrestin 1 translocation to CB2 (CB2 [1]; coexpression of GRK1): 86.32 (2.74) ^* ΔBRET.s
Span, β-arrestin 1 translocation to CB2 (CB2 [1]; coexpression of GRK2): 79.90 (3.34) ^* ΔBRET.s
Span, β-arrestin 1 translocation to CB2 (CB2 [1]; coexpression of GRK3): 79.51 (2.33) ^* ΔBRET.s
Span, β-arrestin 1 translocation to CB2 (CB2 [1]; coexpression of GRK4): 64.47 (1.90) ΔBRET.s
Span, β-arrestin 1 translocation to CB2 (CB2 [1]; coexpression of GRK5): 70.53 (2.52) ΔBRET.s
Span, β-arrestin 1 translocation to CB2 (CB2 [1]; coexpression of GRK6): 66.73 (3.12) ΔBRET.s
Span, β-arrestin 1 translocation to CB2 (CB2 [1]; mock (no GRK)): 63.07 (4.10) ΔBRET.s
Span, β-arrestin 2 translocation to CB2 (CB2 [2]; coexpression of GRK1, Table 2): 183.2 (11.32) ΔBRET.s
Span, β-arrestin 2 translocation to CB2 (CB2 [2]; coexpression of GRK2, Table 2): 164.3 (16.29) ^* ΔBRET.s
Span, β-arrestin 2 translocation, wild-type CB2 (CB2 [2]; coexpression of GRK2, Table 3 (mutant experiments)): 174.54 (11.90) ^* ΔBRET.s
Span, β-arrestin 2 translocation to CB2 (CB2 [2]; coexpression of GRK3, Table 2): 155.0 (9.91) ^* ΔBRET.s
Span, β-arrestin 2 translocation, wild-type CB2 (CB2 [2]; coexpression of GRK3, Table 3 (mutant experiments)): 210.00 (2.53) ^* ΔBRET.s
Span, β-arrestin 2 translocation to CB2 (CB2 [2]; coexpression of GRK4, Table 2): 176.9 (8.00) ΔBRET.s
Span, β-arrestin 2 translocation to CB2 (CB2 [2]; coexpression of GRK5, Table 2): 156.0 (6.71) ^* ΔBRET.s
Span, β-arrestin 2 translocation to CB2 (CB2 [2]; coexpression of GRK6, Table 2): 160.6 (8.71) ΔBRET.s
Span, β-arrestin 2 translocation to CB2 (CB2 [2]; mock (no GRK), Table 2): 190.2 (12.38) ΔBRET.s
Span, β-arrestin 2 translocation, wild-type CB2 (CB2 [2]; mock, Table 3 (mutant experiments)): 222.91 (6.17) ΔBRET.s
lowering of efficacy of β-arrestin 2 translocation by GRK coexpression (CB2 [2]): 10–20%
Span, β-arrestin 2 translocation, CB2 D351A/D354A (CB2 D351A/D354A [3]; coexpression of GRK2): 147.34 (2.60) ^* ΔBRET.s
Span, β-arrestin 2 translocation, CB2 D351A/D354A (CB2 D351A/D354A [3]; coexpression of GRK3): 147.06 (10.88) ΔBRET.s
Span, β-arrestin 2 translocation, CB2 D351A/D354A (CB2 D351A/D354A [3]; mock): 132.61 (6.99)^◊ ΔBRET.s
reduction in efficacy of β-arrestin 2 translocation versus wild-type CB2 (CB2 D351A/D354A [3]; mock): 41%
Span, β-arrestin 2 translocation, CB2 D356A/D359A (CB2 D356A/D359A [4]; coexpression of GRK2): 161.84 (5.06) ΔBRET.s
Span, β-arrestin 2 translocation, CB2 D356A/D359A (CB2 D356A/D359A [4]; coexpression of GRK3): 188.04 (8.90) ΔBRET.s
Span, β-arrestin 2 translocation, CB2 D356A/D359A (CB2 D356A/D359A [4]; mock): 170.18 (6.70)^◊ ΔBRET.s
reduction in efficacy of β-arrestin 2 translocation versus wild-type CB2 (CB2 D356A/D359A [4]; mock): 24%
Span, β-arrestin 2 translocation, CB2 D351A/D354A/D356A/D359A ([5]; coexpression of GRK2): 194.18 (13.37) ^* ΔBRET.s
Span, β-arrestin 2 translocation, CB2 D351A/D354A/D356A/D359A ([5]; coexpression of GRK3): 180.16 (13.23) ^* ΔBRET.s
Span, β-arrestin 2 translocation, CB2 D351A/D354A/D356A/D359A ([5]; mock): 142.57 (8.39)^◊ ΔBRET.s
increase of β-arrestin 2 translocation response versus mock ([5]; coexpression of GRK2): 36%
increase of β-arrestin 2 translocation response versus mock ([5]; coexpression of GRK3): 26%
reduction of β-arrestin 2 translocation response versus wild-type CB2 ([5]; mock): 36%
attenuation of G protein dissociation by addition of β-arrestin 2 (Wild-type CB2; 1-μM CP55940): over 50%
G protein dissociation at 1 μM CP55940 (Wild-type CB2; HEK 293 cells, + GRK3): −226.64 (5.63) ΔBRET.s
G protein dissociation at 1 μM CP55940 (Wild-type CB2; HEK 293 cells, + β-arrestin 2): −97.47 (3.67) ΔBRET.s
G protein dissociation at 1 μM CP55940, % mock (Wild-type CB2; HEK 293 cells, + β-arrestin 2): 45.28 (2.15) % mock
G protein dissociation at 1 μM CP55940 (Wild-type CB2; HEK 293 cells, + β-arrestin 2 + GRK3): −91.65 (4.04) ΔBRET.s
Span, G protein dissociation (Wild-type CB2; HEK 293 cells, mock): −216.50 (8.58) ΔBRET.s
attenuation of G protein dissociation by addition of β-arrestin 2 (CB2 D351A/D354A [6]; 1-μM CP55940): over 50%
G protein dissociation at 1 μM CP55940 (CB2 D351A/D354A [6]; HEK 293 cells, + β-arrestin 2): −97.62 (4.27) ΔBRET.s
G protein dissociation at 1 μM CP55940, % mock (CB2 D351A/D354A [6]; HEK 293 cells, + β-arrestin 2): 47.86 (1.69) % mock
Span, G protein dissociation (CB2 D351A/D354A [6]; HEK 293 cells, mock): −204.02 (5.54) ΔBRET.s
attenuation of G protein dissociation by addition of β-arrestin 2 (CB2 D356A/D359A [7]; 1-μM CP55940): over 50%
G protein dissociation at 1 μM CP55940 (CB2 D356A/D359A [7]; HEK 293 cells, + β-arrestin 2): −91.91 (4.94) ΔBRET.s
G protein dissociation at 1 μM CP55940, % mock (CB2 D356A/D359A [7]; HEK 293 cells, + β-arrestin 2): 49.37 (2.63) % mock
Span, G protein dissociation (CB2 D356A/D359A [7]; HEK 293 cells, mock): −186.32 (4.70) ^* ΔBRET.s
G protein dissociation at 1 μM CP55940 ([8]; + GRK3): −267.49 (4.62)^ⱡ ΔBRET.s
G protein dissociation at 1 μM CP55940 ([8]; + β-arrestin 2): −165.31 (10.19)^◊ ΔBRET.s
G protein dissociation at 1 μM CP55940, % mock ([8]; + β-arrestin 2): 67.29 (4.02)^◊ % mock
G protein dissociation at 1 μM CP55940 ([8]; + β-arrestin 2 + GRK3): −155.77 (3.82)^◊ ΔBRET.s
Span, G protein dissociation ([8]; mock): −246.10 (6.75) ^* ΔBRET.s

CCCCC/C=C\C/C=C\C/C=C\C/C=C\CCCC(=O)OC(CO)CO [2-AG, 2-Arachidonoylglycerol]
EC50 (CB2 [9]; coexpression of GRK1): 3.24 µM
EC50 (CB2 [9]; coexpression of GRK2): 2.29 µM
EC50 (CB2 [9]; coexpression of GRK3): 2 µM
EC50 (CB2 [9]; coexpression of GRK4): 2.88 µM
EC50 (CB2 [9]; coexpression of GRK5): 3.63 µM
EC50 (CB2 [9]; coexpression of GRK6): 3.31 µM
EC50 (CB2 [9]; mock (no GRK)): 3.55 µM
EC50 (CB2 [10]): 2.29 µM
Span, β-arrestin 1 translocation to CB2 (CB2 [1]; coexpression of GRK1): 83.57 (2.82) ^* ΔBRET.s
Span, β-arrestin 1 translocation to CB2 (CB2 [1]; coexpression of GRK2): 71.73 (3.39) ^* ΔBRET.s
Span, β-arrestin 1 translocation to CB2 (CB2 [1]; coexpression of GRK3): 68.57 (2.99) ^* ΔBRET.s
Span, β-arrestin 1 translocation to CB2 (CB2 [1]; coexpression of GRK4): 62.00 (2.72) ΔBRET.s
Span, β-arrestin 1 translocation to CB2 (CB2 [1]; coexpression of GRK5): 65.96 (1.69) ^* ΔBRET.s
Span, β-arrestin 1 translocation to CB2 (CB2 [1]; coexpression of GRK6): 74.27 (4.00) ^* ΔBRET.s
Span, β-arrestin 1 translocation to CB2 (CB2 [1]; mock (no GRK)): 56.14 (1.52) ΔBRET.s
Span, β-arrestin 2 translocation to CB2 (CB2 [2]; coexpression of GRK1, Table 2): 198.6 (8.08) ΔBRET.s
Span, β-arrestin 2 translocation to CB2 (CB2 [2]; coexpression of GRK2, Table 2): 165.5 (10.92) ^* ΔBRET.s
Span, β-arrestin 2 translocation to CB2 (CB2 [2]; coexpression of GRK3, Table 2): 164.7 (9.83) ^* ΔBRET.s
Span, β-arrestin 2 translocation to CB2 (CB2 [2]; coexpression of GRK4, Table 2): 191.3 (6.31) ΔBRET.s
Span, β-arrestin 2 translocation to CB2 (CB2 [2]; coexpression of GRK5, Table 2): 157.1 (4.07) ^* ΔBRET.s
Span, β-arrestin 2 translocation to CB2 (CB2 [2]; coexpression of GRK6, Table 2): 158.6 (6.39) ^* ΔBRET.s
Span, β-arrestin 2 translocation to CB2 (CB2 [2]; mock (no GRK), Table 2): 204.9 (14.67) ΔBRET.s
lowering of efficacy of β-arrestin 2 translocation by GRK coexpression (CB2 [2]): 10–20%
